From ChEMBL document CHEMBL3352437, “Novel 3,5-bis(arylidene)-4-oxo-1-piperidinyl dimers: structure-activity relationships and potent antileukemic and antilymphoma cytotoxicity” (Eur J Med Chem, 2014)
pIC50: −log10 of the molar value.

Tests used:
[1] = test system: DU-145; test: Cytotoxicity against human DU145 cells assessed as dead cells at 1 uM after 24 hrs; type: functional
In short: (§1)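 Dienones added as DMSO solutions to cells in RPMI medium and incubated 24 h at 37°C. Cytotoxicity was scored as cell-membrane disruption by propidium iodide staining and expressed as percentage of dead cells, averaged over three independent experiments.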

[2] = test system: Ramos; test: Cytotoxicity against human Ramos cells assessed as dead cells at 1 uM after 24 hrs; type: functional; in short: as §1
[3] = test system: L1210; test: Antiproliferative activity against mouse L1210 cells after 72 hrs by coulter counting analysis; type: functional, cell-based; settings: L1210, 72 h
[4] = test system: K562; test: Antileukemic activity against human K562 cells assessed as inhibition of tumor growth after 24 hrs; type: functional, cell-based; settings: K562, 24 h
[5] = test system: Jurkat; test: Cytotoxicity against human Jurkat cells assessed as dead cells at 1 uM after 24 hrs; type: functional; in short: as §1
[6] = test system: SR; test: Antileukemic activity against human SR cells assessed as inhibition of tumor growth after 24 hrs; type: functional, cell-based
[7] = Cytotoxicity against human 22Rvl cells assessed as dead cells at 1 uM after 24 hrs; type: functional; in short: as §1
[8] = Cytotoxicity against human NALM6 cells assessed as dead cells at 1 uM after 24 hrs; type: functional, NALM-6; in short: as §1
[9] = test system: COLO 205; test: Cytotoxicity against human COLO205 cells assessed as inhibition of tumor growth after 24 hrs; type: functional, cell-based; settings: COLO 205, 24 h
[10] = test system: HS27; test: Cytotoxicity against human HS27 cells assessed as dead cells at 1 uM after 24 hrs; type: cell-based; settings: hs27, 24 h
In short: (§2)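 Compounds added from DMSO solutions to cells in medium (RPMI; DMEM for Hs-27 fibroblasts) and incubated 24 h at 37°C. Membrane disruption scored by propidium iodide uptake. Result is percentage of dead cells, average of three independent experiments.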

[11] = Cytotoxicity against human HuT-102 cells assessed as dead cells at 1 uM after 24 hrs; type: functional; in short: as §1
[12] = test system: CCRF-CEM; test: Cytotoxicity against human CEM cells assessed as dead cells at 1 uM after 24 hrs; type: functional; in short: as §1
[13] = Cytotoxicity against human NCI60 cells assessed as inhibition of tumor growth after 24 hrs; type: functional, cell-based; settings: NCI60, 24 h
[14] = test system: EL4; test: Cytotoxicity against mouse EL4 cells assessed as dead cells at 1 uM after 24 hrs; type: functional; in short: as §1
[15] = test system: KM12; test: Cytotoxicity against human KM12 cells assessed as inhibition of tumor growth after 24 hrs; type: functional, cell-based; settings: KM12, 24 h
[16] = Cytotoxicity against human MDA231 cells assessed as dead cells at 1 uM after 24 hrs; type: functional, MDA-MB-231; in short: as §1
[17] = test system: BJAB; test: Cytotoxicity against human BJAB cells assessed as dead cells at 1 uM after 24 hrs; type: functional; in short: as §1
[18] = test system: HL-60(TB); test: Antileukemic activity against human HL-60(TB) cells assessed as inhibition of tumor growth after 24 hrs; type: functional, cell-based; settings: HL-60, 24 h
[19] = test system: HeLa; test: Antiproliferative activity against human HeLa cells after 72 hrs by coulter counting analysis; type: functional, cell-based
In short: (§3)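 Cells exposed to a range of concentrations in RPMI 1640 at 37°C for 72 h. Surviving cells counted by Coulter counter. IC50 taken from concentration-response curves, mean ± SD of at least three independent experiments.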

[20] = test system: HCC70; test: Cytotoxicity against human HCC70 cells assessed as dead cells at 1 uM after 24 hrs; type: functional; in short: as §1
[21] = test system: HCC 2998; test: Cytotoxicity against human HCC2998 cells assessed as inhibition of tumor growth after 24 hrs; type: functional, cell-based; settings: HCC 2998, 24 h
[22] = Antiproliferative activity against human Molt4/C8 cells after 72 hrs by coulter counting analysis; type: functional, cell-based; settings: MOLT-4, 72 h; in short: as §3
[23] = Cytotoxicity against human HCT15 cells assessed as inhibition of tumor growth after 24 hrs; type: functional, cell-based; settings: HCT-15, 24 h
[24] = test system: LAPC4; test: Cytotoxicity against human LAPC4 cells assessed as dead cells at 1 uM after 24 hrs; type: functional; in short: as §1
[25] = Cytotoxicity against human SupT1 cells assessed as dead cells at 1 uM after 24 hrs; type: functional, SUP-T1; in short: as §1
[26] = test system: YT; test: Cytotoxicity against human YT cells assessed as dead cells at 1 uM after 24 hrs; type: functional; in short: as §1
[27] = test system: CCRF-CEM; test: Antiproliferative activity against human CEM cells after 72 hrs by coulter counting analysis; type: functional, cell-based; in short: as §3
[28] = test system: MCF7; test: Cytotoxicity against human MCF7 cells assessed as dead cells at 1 uM after 24 hrs; type: functional; in short: as §1
[29] = Antileukemic activity against human RPMI8226 cells assessed as inhibition of tumor growth after 24 hrs; type: functional, cell-based; settings: rpmi-8226
[30] = test system: SW-620; test: Cytotoxicity against human SW620 cells assessed as inhibition of tumor growth after 24 hrs; type: functional, cell-based; settings: SW-620, 24 h
[31] = Cytotoxicity against human MOLT3 cells assessed as dead cells at 1 uM after 24 hrs; type: functional, MOLT-3; in short: as §1
[32] = Cytotoxicity against human MCF10A cells assessed as dead cells at 1 uM after 24 hrs; type: cell-based; settings: mcf-10a; in short: as §2
[33] = test system: Raji; test: Cytotoxicity against human Raji cells assessed as dead cells at 1 uM after 24 hrs; type: functional; in short: as §1

SMILES | Activity [1] [%] | Activity [2] [%] | pIC50 [3] | pIC50 [4] | Activity [5] [%] | pIC50 [6] | Activity [7] [%] | Activity [8] [%] | pIC50 [9] | Activity [10] [%] | Activity [11] [%] | Activity [12] [%] | pIC50 [13] | Activity [14] [%] | pIC50 [15] | Activity [16] [%] | Activity [17] [%] | pIC50 [18] | pIC50 [19] | Activity [20] [%] | also measured
O=C1/C(=C/c2ccc(Cl)cc2)CN(C(=O)C(=O)N2C/C(=C\c3ccc(Cl)cc3)C(=O)/C(=C/c3ccc(Cl)cc3)C2)C/C1=C\c1ccc(Cl)cc1 | 33.1 | 82.9 | 6.26 | 6.89 | 78.5 | 7.70 | 13.6 | 59 | 6.80 | 0 | 31.4 | 59.9 | 6.66 | 52.5 | 6.68 | 10 | 43.1 | 6.72 | 6.19 | 8.4 | pIC50 [21]: 6.51; pIC50 [22]: 6.53; pIC50 [23]: 6.85; Activity [24]: 27%; Activity [25]: 18.1%; Activity [26]: 21.5%; pIC50 [27]: 6.10; Activity [28]: 17.8%; pIC50 [29]: 7.30; pIC50 [30]: 6.74; Activity [31]: 0.4%; Activity [32]: 2.2%; Activity [33]: 35.7%
O=C1/C(=C\c2ccc(Cl)cc2)CN(C(=O)CC(=O)N2C/C(=C\c3ccc(Cl)cc3)C(=O)/C(=C/c3ccc(Cl)cc3)C2)C/C1=C\c1ccc(Cl)cc1 | 40.3 | 86.3 | 6.07 | 7.52 | 85.3 | 8.00 | 1.7 | 68.6 | 7.10 | 5.7 | 20.4 | 83 | 7.05 | 55.4 | 6.80 | 32.7 | 49.9 | 6.96 | 6.09 | 7.8 | pIC50 [21]: 6.89; pIC50 [22]: 5.98; pIC50 [23]: 7.22; Activity [24]: 1%; Activity [25]: 21.1%; Activity [26]: 16.8%; pIC50 [27]: 5.97; Activity [28]: 19.5%; pIC50 [29]: 7.70; pIC50 [30]: 7.52; Activity [31]: 20.6%; Activity [32]: 3.1%; Activity [33]: 32.7%
O=C1/C(=C/c2ccc(F)cc2)CN(C(=O)C(=O)N2C/C(=C\c3ccc(F)cc3)C(=O)/C(=C/c3ccc(F)cc3)C2)C/C1=C\c1ccc(F)cc1 | 15.2 | 53.3 | 6.37 | 6.55 | 87.8 | 6.80 | 30.1 | 61.6 | 6.20 | 0.6 | 64.4 | 85.3 | 6.24 | 34.7 | 6.52 | 5.5 | 61.8 | 5.95 | 6.41 | 6.6 | pIC50 [21]: 6.21; pIC50 [22]: 7.08; pIC50 [23]: 6.80; Activity [24]: 11.3%; Activity [25]: 35.6%; Activity [26]: 17.1%; pIC50 [27]: 6.66; Activity [28]: 16.2%; pIC50 [29]: 6.92; pIC50 [30]: 6.49; Activity [31]: 3.1%; Activity [32]: 7.7%; Activity [33]: 33.5%
